According to ChEMBL document CHEMBL3390837, “Bridged tetrahydroisoquinolines as selective NADPH oxidase 2 (Nox2) inhibitors” (Medchemcomm, 2013):
Calls of active or inactive are those of the source. No cut-off for these calls is given here.

Assays:
[1] = Cytotoxicity against african green monkey COS7 cells expressing human p22phox assessed as cell viability at 25 to 50 uM after 15 mins by luminogenic assay; assay type: cell-based; conditions: chlorocebus aethiops, cos-7, 0.25 h
Procedure, shortened: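 COS-22 cells plated at 2.5 x 10³ cells/well in OPTIMEM, exposed 15 min to compounds at various concentrations; dead-cell protease release read with luminogenic AAF peptide substrate, signal before and after digitonin used to derive % dead; reported as % live cells (100 − % dead) per well.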

NADPH oxidase 1 = biological target: T1, NADPH oxidase 1 (Homo sapiens, UniProt Q9Y5S8); assay: Inhibition of full length human NOX1 transfected in COS 22 cells assessed as inhibition of constitutive ROS generation by chemiluminescence assay; conditions: read-out: IC50
T1 sequence (Q9Y5S8 whole entry): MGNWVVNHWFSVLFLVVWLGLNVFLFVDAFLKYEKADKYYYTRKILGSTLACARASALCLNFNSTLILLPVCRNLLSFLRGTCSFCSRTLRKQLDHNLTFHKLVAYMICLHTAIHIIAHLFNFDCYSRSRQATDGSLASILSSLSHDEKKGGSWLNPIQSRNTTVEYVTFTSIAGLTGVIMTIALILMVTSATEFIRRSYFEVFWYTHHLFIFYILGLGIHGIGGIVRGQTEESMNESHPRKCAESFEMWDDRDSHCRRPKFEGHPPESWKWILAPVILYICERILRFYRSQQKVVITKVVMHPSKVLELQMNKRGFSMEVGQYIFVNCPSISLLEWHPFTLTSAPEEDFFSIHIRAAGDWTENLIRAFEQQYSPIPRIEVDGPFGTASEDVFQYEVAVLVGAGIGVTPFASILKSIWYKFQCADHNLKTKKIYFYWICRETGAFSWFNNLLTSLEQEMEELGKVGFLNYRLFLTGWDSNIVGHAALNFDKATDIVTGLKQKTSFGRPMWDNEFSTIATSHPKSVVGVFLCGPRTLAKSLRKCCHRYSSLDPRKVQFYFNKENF

NADPH oxidase 5 = biological target: T2, NADPH oxidase 5 (Homo sapiens, UniProt Q96PH1); assay: Inhibition of full length human NOX5 transfected in HEK cells assessed as inhibition of ionomycin-stimulated ROS generation by chemiluminescence assay; assay type: cell-based, HEK293
T2 sequence (Q96PH1 whole entry): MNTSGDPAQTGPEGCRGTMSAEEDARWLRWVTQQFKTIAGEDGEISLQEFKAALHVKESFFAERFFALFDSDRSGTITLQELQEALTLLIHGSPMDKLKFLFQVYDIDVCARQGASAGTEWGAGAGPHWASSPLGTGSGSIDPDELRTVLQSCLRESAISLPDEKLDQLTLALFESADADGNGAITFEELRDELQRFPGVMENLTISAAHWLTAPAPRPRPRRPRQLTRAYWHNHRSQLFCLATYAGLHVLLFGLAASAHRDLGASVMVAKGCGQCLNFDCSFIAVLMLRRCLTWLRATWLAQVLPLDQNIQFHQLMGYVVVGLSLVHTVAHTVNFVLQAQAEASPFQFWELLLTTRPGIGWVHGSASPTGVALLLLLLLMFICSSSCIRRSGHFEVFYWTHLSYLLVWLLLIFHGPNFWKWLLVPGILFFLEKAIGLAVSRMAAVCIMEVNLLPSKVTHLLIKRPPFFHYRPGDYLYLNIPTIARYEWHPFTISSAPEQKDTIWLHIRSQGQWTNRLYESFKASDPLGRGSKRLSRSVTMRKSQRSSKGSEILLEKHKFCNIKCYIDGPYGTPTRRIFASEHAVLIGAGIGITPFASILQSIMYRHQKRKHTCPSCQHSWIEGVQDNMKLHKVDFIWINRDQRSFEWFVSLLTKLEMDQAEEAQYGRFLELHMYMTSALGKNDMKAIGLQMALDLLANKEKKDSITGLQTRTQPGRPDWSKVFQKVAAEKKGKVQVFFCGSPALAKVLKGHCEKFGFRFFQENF
Procedure, shortened: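 HEK-Nox5 cells at 5 × 10⁴ cells/well in OPTIMEM, 10 min at 37 °C in PBS with L-012, then stimulated with 1 µM PMA/0.1 µM ionomycin; luminescence over time; SOD 150 U/mL used to confirm superoxide specificity. IC50 by three-parameter fit, Hill slope 1, top/bottom fixed 100/0.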

[2] = biological target: T3, NADPH oxidase 2 (Homo sapiens) (UniProt P04839); assay: Inhibition of full length human NOX2 transfected in COS 22 cells assessed as inhibition of lithium dodecyl sulphate-stimulated ROS generation at 6.3 uM preincubated for 15 mins followed by lithium dodecyl sulphate challenge by cell-free assay in presence of NADPH
T3 sequence (whole entry): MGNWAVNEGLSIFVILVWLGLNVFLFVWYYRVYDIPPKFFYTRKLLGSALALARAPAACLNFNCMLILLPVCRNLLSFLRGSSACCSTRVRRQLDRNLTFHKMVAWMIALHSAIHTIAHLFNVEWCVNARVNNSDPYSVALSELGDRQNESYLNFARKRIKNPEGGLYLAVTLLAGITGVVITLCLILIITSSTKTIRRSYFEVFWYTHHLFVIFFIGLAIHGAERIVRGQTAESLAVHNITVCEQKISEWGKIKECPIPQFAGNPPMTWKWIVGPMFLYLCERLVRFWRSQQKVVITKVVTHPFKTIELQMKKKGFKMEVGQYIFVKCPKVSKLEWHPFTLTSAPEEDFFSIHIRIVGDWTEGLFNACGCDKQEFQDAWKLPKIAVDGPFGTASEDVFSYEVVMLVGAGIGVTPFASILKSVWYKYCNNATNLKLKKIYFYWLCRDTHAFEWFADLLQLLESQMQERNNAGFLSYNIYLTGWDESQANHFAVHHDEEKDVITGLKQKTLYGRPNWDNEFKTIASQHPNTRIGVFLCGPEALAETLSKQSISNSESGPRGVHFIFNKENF
Procedure, shortened: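 COS-Nox2 lysate (freeze/thaw ×5, needle passage, 1000 × g spin, kept near 0 °C) at 5 × 10⁵ cell equivalents/well in 65 mM sodium phosphate pH 7.0 with 1 mM EGTA, 10 µM FAD, 1 mM MgCl₂, 2 mM NaN₃, 0.2 mM cytochrome c; superoxide from initial 10-min linear rate of SOD-inhibitable cytochrome c reduction at 550 nm (21.1 mM⁻¹ cm⁻¹).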

[3] = biological target: Xanthine dehydrogenase/oxidase (Bos taurus, UniProt P80457); assay: Inhibition of bovine milk xanthine oxidase assessed as hypoxanthine-stimulated ROS generation by measuring H2O2 production at 25 to 50 uM by fluorescence assay; conditions: cattle
Xanthine dehydrogenase/oxidase, sequence (P80457 whole entry): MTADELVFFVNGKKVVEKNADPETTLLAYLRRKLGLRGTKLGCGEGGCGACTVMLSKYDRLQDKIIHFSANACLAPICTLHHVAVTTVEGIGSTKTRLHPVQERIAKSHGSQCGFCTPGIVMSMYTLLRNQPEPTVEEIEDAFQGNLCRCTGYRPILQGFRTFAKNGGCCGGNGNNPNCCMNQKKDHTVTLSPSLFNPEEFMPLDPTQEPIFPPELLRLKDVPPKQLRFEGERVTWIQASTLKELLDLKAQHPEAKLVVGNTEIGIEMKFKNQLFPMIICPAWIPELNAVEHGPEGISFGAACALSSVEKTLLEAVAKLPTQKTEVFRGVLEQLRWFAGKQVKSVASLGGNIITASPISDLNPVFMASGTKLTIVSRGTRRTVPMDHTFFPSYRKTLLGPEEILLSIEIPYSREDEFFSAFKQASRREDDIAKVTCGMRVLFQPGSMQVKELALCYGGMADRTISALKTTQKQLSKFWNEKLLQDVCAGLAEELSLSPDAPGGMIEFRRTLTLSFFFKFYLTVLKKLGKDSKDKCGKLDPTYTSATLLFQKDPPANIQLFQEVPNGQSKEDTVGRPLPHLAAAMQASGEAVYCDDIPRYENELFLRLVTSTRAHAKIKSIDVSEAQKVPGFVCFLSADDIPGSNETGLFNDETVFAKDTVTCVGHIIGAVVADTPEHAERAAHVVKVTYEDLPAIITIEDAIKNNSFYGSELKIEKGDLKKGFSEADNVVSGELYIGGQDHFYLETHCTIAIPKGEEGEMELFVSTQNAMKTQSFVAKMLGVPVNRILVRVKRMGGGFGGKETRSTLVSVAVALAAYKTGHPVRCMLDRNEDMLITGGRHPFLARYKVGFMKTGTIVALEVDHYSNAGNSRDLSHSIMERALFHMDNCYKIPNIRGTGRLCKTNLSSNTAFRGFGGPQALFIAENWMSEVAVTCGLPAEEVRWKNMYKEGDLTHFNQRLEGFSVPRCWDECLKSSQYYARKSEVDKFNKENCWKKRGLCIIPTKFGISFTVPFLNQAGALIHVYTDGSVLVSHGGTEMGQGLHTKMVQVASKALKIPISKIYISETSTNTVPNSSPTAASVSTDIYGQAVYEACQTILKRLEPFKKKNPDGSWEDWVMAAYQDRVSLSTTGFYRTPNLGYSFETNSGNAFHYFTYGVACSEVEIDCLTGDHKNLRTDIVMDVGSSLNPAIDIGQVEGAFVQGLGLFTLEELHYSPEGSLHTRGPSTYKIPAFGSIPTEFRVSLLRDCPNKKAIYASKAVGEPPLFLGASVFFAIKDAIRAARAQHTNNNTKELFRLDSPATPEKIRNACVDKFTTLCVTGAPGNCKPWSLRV

NADPH oxidase 2 = biological target: T4, NADPH oxidase 2 (Homo sapiens, UniProt P04839); assay: Inhibition of full length human NOX2 transfected in COS 22 cells assessed as inhibition of Phorbol 12-myristate 13-acetate-stimulated ROS generation by measuring H2O2 production by fluorescence assay in presence of superoxide dismutase; assay type: cell-based; conditions: read-out: IC50
T4 sequence (P04839 whole entry): T3 sequence (whole entry)
Procedure, shortened: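 Intact COS-Nox2 cells in Hepes pH 7.4 buffer with 0.1 mM Amplex Red, 0.32 U/ml HRP and 150 U/mL SOD, drug 15 min at 37 °C; started with 5 µM PMA; fluorescence monitored 1 h at 37 °C; rate as RFU/min minus unstimulated cells; % of vehicle control.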

For `C=C(C)C[C@@H]1N[C@H]2CC(C)(C)[C@@H]1c1c(Br)cccc12` (racemic), the Activity [1] was “Non-toxic”, the IC50 (NADPH oxidase 1) was 31 µM and the IC50 (NADPH oxidase 5) was 20 µM. The inhibition [2] was “Active”, the “inhibition (INH)” value [3] was “Not Active” and the IC50 (NADPH oxidase 2) was 40 µM.
